Measured values from ChEMBL document CHEMBL1147726, “Prodrug forms of N-[(4-deoxy-4-amino-10-methyl)pteroyl]glutamate-gamma-[psiP(O)(OH)]-glutarate, a potent inhibitor of folylpoly-gamma-glutamate synthetase: synthesis and hydrolytic stability” (J Med Chem, 2006).

What was measured:
CHO [1] = experiment: Cytotoxicity against Pro3 cells derived from CHO cells with fully functional reduced folate carrier; format: cell-based; details: Cricetulus griseus
Method in brief: (§1)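 CHO-derived cells grown in RPMI 1640 medium and exposed continuously to compound for 72 h. Serial dilutions were made in DMSO. Viability was read with a CellTiter-Blue assay. IC50 was taken from dose-response curves over 1 nM to 1 µM.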

CHO [2] = experiment: Cytotoxicity against R2 mutant cells derived from CHO cells with reduced expression of RFC; format: functional, cell-based; details: Cricetulus griseus; method in brief: as §1
CHO [3] = experiment: Cytotoxicity in RFC deficient 43-10 cells derived from CHO cells transfected with human RFC cDNA; format: functional, cell-based; details: Cricetulus griseus; method in brief: as §1
[4] = Half life of hydrolysis rate in phosphate buffer at pH 8.0; format: ADME
Method in brief: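 Prodrug was diluted into 20 mM phosphate buffer, pH 8.0, containing 5% DMSO, with serial dilutions made in the same phosphate. Loss of the parent ester and formation of products were monitored over time by HPLC (UV at 254 and 310 nm). t = 0 is autosampler injection. Ester decay was fit to pseudo-first-order kinetics to give the half-life.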

[5] = Half life of hydrolysis rate in RPMI-1640 medium at pH 8.0; format: ADME
Method in brief: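 Prodrug stock was diluted into RPMI-1640 cell medium (pH 8.0) and filtered, and disappearance of the ester was followed by HPLC with UV detection at 254 and 310 nm. t = 0 is the time the autosampler injected the sample. The half-life was determined from the HPLC data.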

| SMILES | IC50 (CHO [1]) | IC50 (CHO [2]) | IC50 (CHO [3]) | half-life [4] | half-life [5] |
| --- | --- | --- | --- | --- | --- |
| COC(=O)CCC(CP(=O)(O)CCC(NC(=O)c1ccc(N(C)Cc2cnc3nc(N)nc(N)c3n2)cc1)C(=O)OC)C(=O)OC (configuration not stated) | 500 nM | > 1000 nM | 300 nM | > 100 h | – |
| CN(Cc1cnc2nc(N)nc(N)c2n1)c1ccc(C(=O)NC(CCP(=O)(O)CC(CCC(=O)O)C(=O)O)C(=O)O)cc1 (configuration not stated) | > 1000 nM | > 1000 nM | > 1000 nM | – | – |
| CN(Cc1cnc2nc(N)nc(N)c2n1)c1ccc(C(=O)NC(CCP(=O)(O)CC(CCC(=O)OCOC(=O)C(C)(C)C)C(=O)OCOC(=O)C(C)(C)C)C(=O)OCOC(=O)C(C)(C)C)cc1 (configuration not stated) | 700 nM | 350 nM | 250 nM | 8 h | 3 h |
| COP(=O)(CCC(NC(=O)c1ccc(N(C)Cc2cnc3nc(N)nc(N)c3n2)cc1)C(=O)OCOC(=O)C(C)(C)C)CC(CCC(=O)OCOC(=O)C(C)(C)C)C(=O)OCOC(=O)C(C)(C)C (configuration not stated) | > 1000 nM | > 1000 nM | 800 nM | 3 h | 1 h |
